Laboratory results as given in publication PMC5055850 (Bioorganic & medicinal chemistry, 2016).
Where two headings read alike, the source gives them in different places.

How the values were obtained:
Assay type in all cases: cell-based
[1] = target: T1, FPR3 (Homo sapiens, UniProt P25089); test: Ca2+ flux assay in FPR3-HL60 cells; conditions: for FPR3-HL60 Efficacy: % of the response induced by 5 nM WKYMVm
T1 sequence (P25089 1-353): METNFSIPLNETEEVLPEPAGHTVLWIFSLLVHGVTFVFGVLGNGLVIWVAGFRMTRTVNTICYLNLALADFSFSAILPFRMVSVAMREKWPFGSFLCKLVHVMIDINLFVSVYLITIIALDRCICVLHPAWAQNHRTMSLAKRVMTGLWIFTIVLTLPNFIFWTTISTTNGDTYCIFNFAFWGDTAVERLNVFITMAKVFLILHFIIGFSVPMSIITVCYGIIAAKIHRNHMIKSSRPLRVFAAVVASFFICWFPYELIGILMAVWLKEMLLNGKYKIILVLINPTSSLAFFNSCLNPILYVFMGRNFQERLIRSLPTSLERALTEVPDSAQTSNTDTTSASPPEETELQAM
In short: (§1)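 FPR1-, FPR2- or FPR3-transfected HL-60 cells grown in RPMI 1640 with 10% heat-inactivated FCS, 10 mM HEPES and G418 (1 mg/mL). Cells loaded with Fluo-4 AM (1.25 µg/mL final) for 30 min at 37 °C in the dark, then 2 × 10^5 cells/well. Fluorescence (ex 485/em 538 nm) read every 5 s for 240 s at room temperature. Peak rise over baseline normalized to 5 nM fMLF (FPR1) or 5 nM WKYMVm (FPR2, FPR3). EC50 from 5–6-point nonlinear fits, three independent experiments.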

[2] = target: T2, FPR2 (Homo sapiens, UniProt P25090); test: Ca2+ flux assay in FPR2-HL60 cells; conditions: for EC50: HL-60 cells transfected with FPR2; for Emax: read-out: FPR2-HL60 Efficacy
T2 sequence (P25090 1-351): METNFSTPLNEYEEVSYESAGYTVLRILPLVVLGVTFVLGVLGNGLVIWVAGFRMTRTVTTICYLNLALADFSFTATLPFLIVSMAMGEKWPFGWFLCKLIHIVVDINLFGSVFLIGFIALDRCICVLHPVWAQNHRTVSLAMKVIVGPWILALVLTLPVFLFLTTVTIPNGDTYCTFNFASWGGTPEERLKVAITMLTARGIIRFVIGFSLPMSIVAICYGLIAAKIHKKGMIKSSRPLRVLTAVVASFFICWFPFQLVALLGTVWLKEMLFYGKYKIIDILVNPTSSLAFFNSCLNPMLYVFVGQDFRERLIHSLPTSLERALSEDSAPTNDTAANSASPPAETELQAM
In short: as §1

[3] = target: T3, mouse Fpr1 (Mus musculus, UniProt P33766); test: Ca2+ flux assay in mFpr1-RBL cells; conditions: for mFpr1-RBL Efficacy: % of the response induced by 5 nM WKYMVm
T3 sequence (P33766 1-364): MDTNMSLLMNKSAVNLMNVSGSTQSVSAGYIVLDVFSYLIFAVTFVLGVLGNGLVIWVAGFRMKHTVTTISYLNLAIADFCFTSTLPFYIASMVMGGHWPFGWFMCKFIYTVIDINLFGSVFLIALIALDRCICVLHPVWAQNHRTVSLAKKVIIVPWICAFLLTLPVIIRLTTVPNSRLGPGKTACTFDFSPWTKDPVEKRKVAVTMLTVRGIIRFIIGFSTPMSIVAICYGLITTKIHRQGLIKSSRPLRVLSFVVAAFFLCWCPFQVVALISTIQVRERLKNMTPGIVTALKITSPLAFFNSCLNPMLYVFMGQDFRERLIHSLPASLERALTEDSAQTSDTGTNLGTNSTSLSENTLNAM
In short: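 RBL-2H3 cells carrying mouse Fpr1 were grown in DMEM with 20% FBS, 10 mM HEPES and G418 (250 µg/ml). Cells were loaded with Fluo-4 AM (1.25 µg/mL final, 30 min, 37 °C, dark) and plated at 2 × 10^5 cells/well. Fluorescence (485/538 nm) was read every 5 s for 240 s at room temperature after compound addition. Maximal rise over baseline normalized to 5 nM WKYMVm. EC50 from 5–6-point nonlinear fits, three experiments.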

[4] = test system: human polymorphonuclear neutrophils (hPMN); test: Ca2+ flux assay in human neutrophils; conditions: for EC50: Homo sapiens, Polymorphonuclear neutrophil, read-out: hPMN EC50
In short: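 Neutrophils from healthy donors' blood, purified by dextran sedimentation, Histopaque 1077 gradient and hypotonic red-cell lysis (>95% pure, >98% viable). Cells in HBSS− with 10 mM HEPES were loaded with Fluo-4 AM (1.25 µg/mL final) for 30 min at 37 °C, then plated at 2 × 10^5 cells/well. Fluorescence (485/538 nm) read every 5 s for 240 s at room temperature. Peak change normalized to 5 nM fMLF. EC50 from 5–6-point nonlinear regression, three experiments.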

[5] = test system: mouse polymorphonuclear neutrophils (mPMN); test: Ca2+ flux assay in mouse neutrophils; conditions: for mPMN Efficacy: % of the response induced by 5 nM WKYMVm; for EC50: read-out: mPMN EC50
In short: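 Neutrophils taken from BALB/c mouse tibia and femur bone marrow. Isolated on a 45/50/55/62/81% Percoll gradient (1600g, 30 min, 10 °C), then Histopaque 1119 to remove red cells, and kept in HBSS−. Ca2+ fluorescence (485/538 nm) monitored every 5 s for 240 s at room temperature after compound addition. Maximal change over baseline normalized to 5 nM WKYMVm. EC50 from 5–6-point nonlinear regression, three independent experiments.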

[6] = target: T4, FPR1 (Homo sapiens, UniProt P21462); test: Ca2+ flux assay in FPR1-HL60 cells; conditions: for Emax: read-out: FPR1-HL60 Efficacy
T4 sequence (P21462 1-350): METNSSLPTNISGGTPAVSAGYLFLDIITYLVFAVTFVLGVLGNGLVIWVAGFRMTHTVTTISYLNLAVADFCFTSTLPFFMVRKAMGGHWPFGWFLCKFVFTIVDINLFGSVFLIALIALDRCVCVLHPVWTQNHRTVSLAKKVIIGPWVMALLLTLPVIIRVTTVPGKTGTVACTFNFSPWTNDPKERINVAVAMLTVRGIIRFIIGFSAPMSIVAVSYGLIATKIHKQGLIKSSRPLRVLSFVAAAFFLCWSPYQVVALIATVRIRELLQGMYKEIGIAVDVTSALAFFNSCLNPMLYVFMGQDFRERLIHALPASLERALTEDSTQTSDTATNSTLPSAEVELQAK
In short: as §1

[7] = test system: human neutrophils; test: Cell migration; conditions: Neutrophil, 1 h, read-out: EC50 in migration assay
In short: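 Human neutrophils at 2 × 10^6 cells/mL in HBSS with 2% FBS, placed above a 5.0 µm polycarbonate membrane. Lower wells held test compound, DMSO (negative control) or 1 nM fMLF (positive control). Migration ran 60 min at 37 °C, 5% CO2. Migrated cells counted by ATP luminescence against neutrophil standard curves and expressed as % of spontaneous migration. EC50 from 5–6-point nonlinear fits; mean ± SD, three donors.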

[8] = target: T5, mouse Fpr2 (Mus musculus, UniProt O88536); test: Ca2+ flux assay in mFpr2-RBL cells; conditions: for mFpr2-RBL Efficacy: % of the response induced by 5 nM WKYMVm
T5 sequence (O88536 1-351): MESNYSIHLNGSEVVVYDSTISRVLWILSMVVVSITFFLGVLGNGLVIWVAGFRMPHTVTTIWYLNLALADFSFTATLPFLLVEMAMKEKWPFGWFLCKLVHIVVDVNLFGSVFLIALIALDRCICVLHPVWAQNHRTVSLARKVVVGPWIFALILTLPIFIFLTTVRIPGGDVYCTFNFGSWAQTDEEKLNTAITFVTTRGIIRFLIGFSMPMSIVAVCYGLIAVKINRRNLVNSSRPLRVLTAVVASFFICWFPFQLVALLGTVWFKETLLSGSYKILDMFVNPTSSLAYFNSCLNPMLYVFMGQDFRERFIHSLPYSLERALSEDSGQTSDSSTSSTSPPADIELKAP
In short: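 RBL-2H3 cells stably expressing mouse Fpr2, grown in DMEM with 20% FBS, 10 mM HEPES and G418. Fluo-4 AM loaded (1.25 µg/mL final, 30 min, 37 °C, dark) in HBSS− with HEPES, then resuspended in HBSS with HEPES at 2 × 10^5 cells/well. Fluorescence (485/538 nm) read every 5 s for 240 s at room temperature. Peak rise over baseline was taken and EC50 fitted from 5–6-point curves. Mean of three experiments.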

[9] = % of the response induced by 5 nM fMLF
[10] = Mus musculus, Polymorphonuclear neutrophil

Row | Molecule | FPR3-HL60 Efficacy [1] [%] | mFpr1-RBL Efficacy [3] [%] | mPMN Efficacy [5] [%] | EC50 [1] [µM] | EC50 [7] [µM] | Emax [2] [%] | EC50 [4] [µM] | Emax [6] [%] | EC50 ([2]; FPR2-HL60 EC50, Ca2+ flux) [µM] | EC50 [6] [µM] | EC50 [5, 10] [µM] | further results
1 | 1-[(4-Bromophenylcarbamoyl)-methyl]-5-(3-methoxyphenylamino)-1,6-dihydro-3-methyl-6-oxopyridazine-4-carboxylate [Compound 20] | 75 | 50 | 100 |  |  |  |  |  |  |  |  | EC50 ([1]; read-out: FPR3-HL60 EC50, Ca2+ flux, HL-60 cells transfected with FPR3): 17.1 ± 4.3 µM; FPR2-HL60 Efficacy ([2]; % of the response induced by 5 nM WKYMVm): 115%; EC50 ([2]; read-out: FPR2-HL60 EC50, Ca2+ flux): 3.1 ± 0.78 µM; EC50 ([3]; read-out: mFpr1-RBL EC50, Ca2+ flux, RBL cells transfected with mouse Fpr1): 4.7 ± 1.3 µM; hPMN Efficacy [4, 9]: 155%; EC50 ([5]; Ca2+ flux, mouse bone marrow neutrophils): 1 ± 0.34 µM; FPR1-HL60 Efficacy [6, 9]: 130%; EC50 ([6]; read-out: FPR1-HL60 EC50, Ca2+ flux, HL-60 cells transfected with FPR1): 0.6 ± 0.1 µM
2 | COc1cccc(Nc2c(C(C)=O)c(C)nn(CC(=O)Nc3ccc(Br)cc3)c2=O)c1 [Compound 8a, 2-[4-Acetyl-5-(3-methoxyphenylamino)-3-methyl-6-oxopyridazin-1(6H)-yl]-N-(4-bromophenyl)acetamide] | 150 |  |  | 0.21 ± 0.044 | 2.2 ± 0.51 | 60 | 0.036 ± 0.007 | 185 |  |  |  | 
3 | CCc1c(C)nn(CC(=O)Nc2ccc(Br)cc2)c(=O)c1Nc1cccc(OC)c1 [Compound 13a, N-(4-Bromophenyl)-2-[4-ethyl-5-(3-methoxyphenylamino)-3-methyl-6-oxopyridazin-1(6H)-yl]acetamide] | 35 |  |  | 0.46 ± 0.014 |  | 35 | 0.34 ± 0.11 | 185 | 0.061 ± 0.022 | 0.18 ± 0.004 |  | 
4 | C=Cc1c(C)nn(CC(=O)Nc2ccc(Br)cc2)c(=O)c1Nc1cccc(OC)c1 [Compound 15, N-(4-Bromophenyl)-2-[5-(3-methoxyphenylamino)-3-methyl-6-oxo-4-vinylpyridazin-1(6H)-yl]acetamide] | 75 |  | 30 | 6 ± 2.1 | 1.2 ± 0.24 | 105 | 0.84 ± 0.18 | 120 | 0.11 ± 0.014 | 0.23 ± 0.07 | 22.8 ± 6.4 | 
5 | Cc1nn(CC(=O)Nc2ccc(Br)cc2)c(=O)c(N)c1C(=O)C=CN(C)C [Compound 24] |  | 55 | 50 |  |  | 50 | 9.3 ± 2.3 | 120 | 5.7 ± 2.3 | 5.1 ± 1.7 | 13.5 ± 3.7 | EC50 [8]: 9.4 ± 2.7 µM; mFpr2-RBL Efficacy [8]: 65%; EC50 [3]: 6.7 ± 2.1 µM
6 | COc1cccc(Nc2c(-c3ccn(C)n3)c(C)nn(CC(=O)Nc3ccc(Br)cc3)c2=O)c1 [Compound 27a, N-(4-Bromophenyl)-2-[5-(3-methoxyphenylamino)-3-methyl-4-(1-methyl-1H-pyrazol-3-yl)-6-oxo-6H-pyridazin-1-yl]acetamide] |  |  |  |  | 1.1 ± 0.22 | 90 | 0.59 ± 0.21 | 130 | 0.59 ± 0.18 | 3.6 ± 0.28 |  | 
7 | COc1ccc(Nc2c(-c3ccn(C)n3)c(C)nn(CC(=O)Nc3ccc(Br)cc3)c2=O)cc1 [Compound 27b, N-(4-Bromophenyl)-2-[5-(4-methoxyphenylamino)-3-methyl-4-(1-methyl-1H-pyrazol-3-yl)-6-oxo-6H-pyridazin-1-yl]acetamide] | 110 | 25 | 80 | 0.67 ± 0.22 | 0.45 ± 0.17 | 120 | 0.3 ± 0.044 | 115 | 0.035 ± 0.1 | 4 ± 0.89 | 6 ± 1.9 | EC50 [8]: 18.3 ± 3.8 µM; mFpr2-RBL Efficacy [8]: 35%; EC50 [3]: 18.5 ± 4.1 µM
